Structures are written as SMILES.

As a reminder, the inhibition is the percentage by which the read-out fell short of the control. One may read the IC50 as the concentration that gives 50% inhibition.

T1 sequence (Q01650 whole entry): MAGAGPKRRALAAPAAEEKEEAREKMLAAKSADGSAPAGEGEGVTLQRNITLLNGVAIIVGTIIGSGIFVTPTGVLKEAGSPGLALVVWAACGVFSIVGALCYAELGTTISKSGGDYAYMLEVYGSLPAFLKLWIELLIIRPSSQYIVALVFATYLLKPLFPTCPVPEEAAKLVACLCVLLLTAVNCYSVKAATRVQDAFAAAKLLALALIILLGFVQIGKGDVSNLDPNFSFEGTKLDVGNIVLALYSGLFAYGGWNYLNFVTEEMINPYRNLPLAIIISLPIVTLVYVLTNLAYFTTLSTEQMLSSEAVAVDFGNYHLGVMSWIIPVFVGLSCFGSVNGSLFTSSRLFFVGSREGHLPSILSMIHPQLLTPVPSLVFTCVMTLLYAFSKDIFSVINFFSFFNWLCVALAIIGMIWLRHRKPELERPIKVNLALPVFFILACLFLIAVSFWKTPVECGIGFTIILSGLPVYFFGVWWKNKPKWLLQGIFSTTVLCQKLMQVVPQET

One test deals with T1, Large neutral amino acids transporter small subunit 1 (Homo sapiens, UniProt Q01650). The experiment in a line: Inhibition of human LAT1 expressed in HEK293-T-Rex cells assessed as inhibition of [3H]-gabapentin uptake at 200 uM by scintillation counting cis-inhibition assay. It counts as cell-based. In short, it runs like this:
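HEK cells overexpressing human LAT1; test compound at 200 μM added during [3H]-gabapentin uptake (cis-inhibition). Reported as % inhibition relative to background signal without test compound; cell data at least in triplicate.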
For `N[C@@H](Cc1ccc(O)cc1)C(=O)NO`, the inhibition stood at 39%.
On the same count and under the same terms, the value for `N[C@@H](Cc1ccccc1)c1nnn[nH]1` was 11%; that for `NCC(=O)O` [GLYCINE] was 33%; that for `N[C@@H](Cc1c[nH]c2ccccc12)C(=O)NO` was 35%.
Same read-out and setting: the value for `CS(=O)(=O)NC(=O)[C@@H](N)Cc1ccccc1` was 15%.
With `CC(C)C[C@H](N)C(=O)NO`, the inhibition amounted to 50%.
Still for that read-out and setting: for `CS(=O)(=O)NC(=O)[C@@H](N)Cc1ccc(O)cc1` the value was 12%; for `NCC(=O)NO`, 38%.

For a further test, the target named is T1, Large neutral amino acids transporter small subunit 1. The experiment in a line: Inhibition of human LAT1 expressed in HEK293-T-Rex cells assessed as inhibition of [3H]-gabapentin uptake by scintillation counting cis-inhibition assay relative to BCH inhibition (RV = 100%). It counts as cell-based.
Turning to `CSCC[C@H](N)C(=O)O` [METHIONINE], the 50% inhibitory concentration (IC50) came to 180 µM.
Same read-out and setting: the value for `NCC(=O)O` [GLYCINE] was greater than 200 µM; that for `CC[C@H](C)[C@H](N)C(=O)NO` was greater than 200 µM.
The same measure, in the same setting: the value for `CC(C)C[C@H](N)C(=O)O` [LEUCINE] was 87 µM.
Turning to `CC(C)C[C@H](N)C(N)=O`, the IC50 was greater than 200 µM.
Same read-out and setting: the value for `CC(C)C[C@H](N)C(=O)NO` was greater than 200 µM.
Still for that read-out and setting: for `CSCC[C@H](N)C(=O)NO` the value was greater than 200 µM; for `CC[C@H](C)[C@H](N)C(=O)O` [ISOLEUCINE], 150 µM; for `CONC(=O)[C@@H](N)CC(C)C`, greater than 200 µM.
The same measure, in the same setting: for `NCC(=O)NO` the value was greater than 200 µM.
